Test results reported in paper PMC3100537 (Biochemistry, 2011).
Values joined by “and” are separate entries in the source; they are usually repeats but may differ in a detail not shown here. Equal entries are not always repeated.

Key:
[1] = Non-denaturing gradient gel electrophoresis; format: physicochemical; details: Native-PAGE 4–20% Tris-glycine gel; stock solutions 1 mg/ml PBS, pH 7.4; 3 μg per well
[2] = Circular dichroism spectroscopy, secondary structure; format: physicochemical
Method in brief: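 Lipid-free peptide in 10 mM sodium phosphate, pH 7.4, at 25°C; 2 mg/ml stock diluted in the same buffer to 6–310 μM (18–1000 μg/ml). Four scans at 20 nm/min averaged per concentration. α-Helicity derived from molar ellipticity at 222 nm; [θ]222/[θ]208 ratio plotted against concentration. For TFE, 0.2 mg/ml peptide held ±50% TFE for 30 min at 25°C before scanning (n=3).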

[3] = physchem; details: pH 7.4, aqueous buffer
[4] = Gel-filtration chromatography; format: physicochemical
Method in brief: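 Size-exclusion FPLC on Superdex 75 or Superdex Peptide columns equilibrated in PBS (10 mM phosphate, 150 mM NaCl, pH 7.4), run at 0.5 ml/min at room temperature. 0.2 ml of peptide stock (0.125 to 140 mg/ml; concentration set by A280) injected, with elution read at 280 or 215 nm. Columns calibrated with molecular weight standards. Stocks also run after 2 years' sterile storage at 4°C or 24 h at 37°C.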

[5] = Small angle X-ray scattering; format: physicochemical
Method in brief: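 Concentration-scaled intensity at q = 0 converted to mass by calibration against lysozyme, xylanase and BSA. Ab initio shape from ten averaged modelling runs. Two independent peptide preparations measured.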

[6] = DMS cross-linking / SDS-PAGE of self-associated forms; format: physicochemical; details: 20-fold molar excess DMS, 3 h, 25 °C; SDS-PAGE 10–20% Tricine gel
Method in brief: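 Peptide at various concentrations reacted with 20-fold molar excess dimethylsuberimidate for 3 h at 25°C, then quenched with 50 mM Tris-HCl. Mixed with SDS loading buffer, boiled 1 min, and run on 10–20% Tris-Tricine SDS-PAGE. Protein stain visualized cross-linked species, sized against 1.7–40 kDa markers.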

[7] = system: J774 mouse macrophages; details: lipid-free peptide; cited from earlier work

Row | Substance | migration form on non-denaturing gel (aggregation) [1] | α-helical content, presence of 50% TFE ([2]; 0.2 mg/ml, 50% TFE) [%] | α-helical content, absence of TFE ([2]; 0.2 mg/ml, no TFE) [%] | solubility [3] [µg/mL] | gel-filtration profile after prolonged storage ([4]; 2 years in PBS at 4 °C under sterile conditions, data not shown) | concentration at which monomeric ATI-5261 predominated ([4]; FPLC (Superdex 75 and Peptide columns) and SDS-PAGE/DMS cross-linking) [ng/mL] | concentration at which peptide monomers were predominant ([4]; FPLC, allowing for ~10-fold dilution on the columns, PBS pH 7.4) [ng/mL] | MW of the peptide assembly by FPLC ([4]; Superdex Peptide 10/300 GL column, 1 mg peptide/ml, PBS, A215, calibrated with (Gly)6, aprotinin, ribonuclease A) [kDa] | gel-filtration profile after incubation at 37 °C ([4]; incubation at 37 °C for 24 h, data not shown) | SAXS MW relative to monomeric weight of the peptide (3230 Da) ([5]; 2–8 mg/ml PBS pH 7.4) | aggregation detected from X-ray intensity profiles ([5]; peptide at 2–8 mg/ml PBS) | concentration range of dissociation of the tetrameric assembly to monomers [6] [mg/ml] | α-helical content, extensively diluted sample ([2]; 6 μM, i.e. 18 μg/ml, 10 mM phosphate buffer pH 7.4, 25 °C) [%] | α-helical content with 50% TFE compared to controls with no TFE ([2]; 0.2 mg/ml, 10 mM phosphate pH 7.4, 30 min TFE at 25 °C, n=3) | 222/208 ellipticity ratio ([2]; 50% TFE) | α-helical content ([2]; lipid-free peptide, 10 mM phosphate buffer pH 7.4, 25 °C, 0.2 mg/ml (62 μM), from molar ellipticity at 222 nm, mean ± SD, n=4) [%] | concentration of saturation in cholesterol efflux [7] [µg/mL]
1 | Ac-DWFKAFYDKVAEKFKEAF-NH2 [peptide 4F, reference compound] | aggregated as high molecular weight (HMW) species | 49 | 28 | ~1000 | – | – | – | – | – | – | – | – | – | – | – | – | –
2 | Ac-EVRSKLEEWFAAFREFAEEFLARLKS-NH2 [ATI-5261] | low molecular weight (LMW) band | – | – | – | not altered | ≤ 25000 | < 25000 | 12.8 | not altered | ~4 times and 4.1 times | Little or no aggregation | 0.5 to 0.025 | 82.6 | remained unchanged | < 1 | 74.1±6.8 | 3
